CHRM5 antagonist: antagonists of human muscarinic M5 receptor (CHRM5). AID 624040. P08912. hit rate 0.59% among 360,000. CHO-hM5 cells, Fluo-8 calcium fluorescence, ACh EC80. inhibition, % at 3 µM;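 active = inhibition above a per-plate cutoff, the mean of that plate's test compounds plus 3 SD, cut at about 27% in these data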;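 also: 0% = acetylcholine EC80 with DMSO and 100% = DMSO without agonist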
CHRM5 agonist: agonists of human muscarinic M5 receptor (CHRM5); activation, % at 3 µM; hit rate 0.19% among 360,000; CHO-K1 hM5 cells, Fluo-8 calcium fluorescence; 0% DMSO wells, 100% maximal acetylcholine response; AID 624037;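 active = activation above the run's mean over test compounds plus 3 SD, cut at about 23% in these data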;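 also: signal is peak over basal fluorescence ratio across the kinetic read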
M5 PAM: CHRM5 positive allosteric modulation | hit rate 0.3% among 360,000 | P08912 | activation, % at 3 µM | CHO-K1 hM5, Fluo-8 calcium, ACh EC20 PAM; 0% = ACh EC20, 100% = ACh EC100;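 active = activation above the run cutoff, the mean activation of all test compounds plus 3 SD, cut at about 18% in these data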
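Test system: CHO-K1 hM5 cells / Doses: single-point, 3 µM nominal / Times: Post-acetylcholine fluorescence recording 140 s / Technique: Fluo-8 calcium fluorescence / Measure: Max/basal fluorescence ratio as % of EC20–EC100 ACh window / Benchmarks: low control EC20 acetylcholine (0%), high control EC100 acetylcholine (100%) / Replicates: one well per compound, no replicates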
M4 PAM: potentiates acetylcholine response at human M4 receptor | P08173 | CHO-K1 hM4/Gqi5, Fluo-8 calcium fluorescence, ACh EC20; 0% = ACh EC20, 100% = maximal ACh | activation, % at 3 µM | hit rate 0.4% among 360,000;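 active = activation above its plate's cutoff, the mean activation of sample wells plus 3 SD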
Target sequence (P08173 whole entry, looked up): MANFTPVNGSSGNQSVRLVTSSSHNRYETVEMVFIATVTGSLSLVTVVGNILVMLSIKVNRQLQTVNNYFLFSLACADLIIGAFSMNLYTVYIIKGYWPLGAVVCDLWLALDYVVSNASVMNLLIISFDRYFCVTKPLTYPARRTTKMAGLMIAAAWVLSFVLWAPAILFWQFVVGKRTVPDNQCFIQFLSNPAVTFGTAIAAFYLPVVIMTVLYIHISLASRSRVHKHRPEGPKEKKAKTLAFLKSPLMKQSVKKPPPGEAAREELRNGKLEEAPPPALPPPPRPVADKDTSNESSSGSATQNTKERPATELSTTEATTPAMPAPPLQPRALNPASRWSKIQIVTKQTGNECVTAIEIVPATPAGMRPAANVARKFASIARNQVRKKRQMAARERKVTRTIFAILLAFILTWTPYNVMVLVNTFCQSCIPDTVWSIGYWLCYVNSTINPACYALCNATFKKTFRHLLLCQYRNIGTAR
M4 ag: CHRM4 agonism in calcium assay; CHO-K1 hM4/Gqi5, Fluo-8 calcium fluorescence; vehicle 0%, full acetylcholine response 100%; activation, % at 3 µM; AID 624127; hit rate 0.14% among 360,000; P08173;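 active = activation above the run mean over all test wells plus 3 SD, cut at about 32% in these data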;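 also: peak over basal fluorescence ratio per well then scaled between controls; 0% = DMSO wells and 100% = acetylcholine at EC100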
CHRM4 antagonist: antagonists of human muscarinic M4 receptor (CHRM4) | hit rate 0.73% among 360,000 | CHO-hM4 cells, ACh EC80, Fluo-8 calcium fluorescence | P08173 | inhibition, % at 3 µM | AID 624125;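 active = inhibition above its plate's cutoff, the mean inhibition of sample wells plus 3 SD, cut at about 27% in these data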;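 also: 0% = acetylcholine EC80 with DMSO and 100% = DMSO without agonist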
The depositor's hits bear a star; ! = a repeat was not active. Compounds with a hit are over-represented: about 1.8% of the library has one in this group of screens.

SMILES | CHRM5 antagonist | CHRM5 agonist | M5 PAM | M4 PAM | M4 ag | CHRM4 antagonist
O=C(NCc1ccccc1)C1=C[C@H](c2coc3ccccc3c2=O)C[C@H](OCCCCO)O1 | 16 | 0 | -4 | -6 | 1 | 17
CCN1CCN(c2ccc(NC(=O)c3ccccc3F)cc2Cl)CC1 | 12 | -18 | -26 | -13 | 0 | 16
Cn1c(=O)c2cc(NC(=O)NCc3ccccc3)ccc2n1Cc1ccc(Cl)cc1 | -2 | -1 | 4 | -2 | 4 | 4
COc1cc(C)nc(N(C)C(C)=O)n1 | 7 | -1 | -8 | 3 | 0 | -4
C=C(C)CN(CC)C(=O)CN1C(=O)NC(C)(c2ccc3ccccc3c2)C1=O (stereo not drawn) | 8 | 2 | -3 | -4 | 3 | 7
C[C@@H]1C2CC(C/C2=N\NC(=O)c2ccncc2)C1(C)C (stereo partly drawn) | 12 | 2 | 39* | 1 | 1 | -8
COc1ccc(S(=O)(=O)N2CCN(C(=O)C3COc4ccccc4O3)CC2)cc1 (stereo not drawn) | 14 | 2 | -15 | -15 | 8 | 32*
CCN1CCN(CC(=O)N2c3ccccc3Sc3ccccc32)CC1 | 5 | -8 | -19 | -15 | 2 | 31*
Oc1ccc(Cl)cc1C1=NNC(c2ccc(Cl)cc2)C1 (stereo not drawn) | 3 | -1 | -5 | -1 | 1 | 8
CCC(=O)N1CCc2cc(Br)cc(S(=O)(=O)NCC3CCCO3)c21 (stereo not drawn) | 4 | 0 | -8 | 2 | 1 | -7
CCOc1ccc(NS(=O)(=O)c2ccc(C(=O)N3CC(C)OC(C)C3)cc2)cc1 (stereo not drawn) | 5 | 57* | -17 | -6 | 66* | 3
CC(=O)c1ccc(N2CCN(CC(O)COC(c3ccccc3)c3ccccc3C)CC2)cc1 (stereo not drawn) | 32* | -6 | -16 | -23 | 12 | 81*
CCN(CC)CCNC(=O)c1ccc(NC(=O)c2c(C)nn(-c3ccc(F)cc3)c2Cl)cc1 | 49* | -5 | -16 | -21 | 7 | 41*
CCc1ccc(C(=O)NNC(=O)C2CC(=O)N(Cc3ccccc3)C2)cc1 (stereo not drawn) | 1 | -1 | 1 | 3 | 0 | -7
CC(C)(C)C(=O)OCc1nc(-c2ccc(C(F)(F)F)cc2)cs1 | -15 | 5 | 19* | 14 | 0 | -4
CC(OC(=O)c1cccc(-n2cnnn2)c1)C(=O)Nc1ccc(F)c(F)c1F (stereo not drawn) | 1 | -4 | -7 | 6 | 1 | -25
Oc1cncc(Cc2ccccc2)c1 | 11 | -4 | 1 | 4 | 2 | -4
O=S(=O)(c1ccc2c(c1)CCC2)N1CCNCC1 | 7 | 0 | -2 | 6 | 1 | -8
CCN(Cc1ccc(OC)c(F)c1)C(C)C(=O)Nc1ccc(S(=O)(=O)N2CCCC2)cc1 (stereo not drawn) | -3 | -1 | -1 | -8 | 0 | -3
CCOCCCNC(=O)C(NC(=O)Cc1cccs1)c1ccc(C)cc1 (stereo not drawn) | 9 | 2 | 6 | 21* | 0 | -4
Cc1ccccc1-c1nc(CS(=O)CC(=O)NCc2ccc3c(c2)OCO3)c(C)o1 (stereo not drawn) | 26 | -5 | -11 | -1 | 6 | 2
CCCOC1CCCN(C(=O)c2ccc(OC3CCN(Cc4ccccn4)CC3)cc2)C1 (stereo not drawn) | 1 | -5 | -7 | -4 | 0 | 12
O=C(CSCc1ccccc1)N1CCN(S(=O)(=O)c2cccc(F)c2)CC1 | 3 | -1 | 2 | 1 | 1 | -17
CCC(=O)N1CCc2cc(S(=O)(=O)NCCN3CCCCC3CC)ccc21 (stereo not drawn) | -9 | -10 | 24* | 1 | 0 | -6
CN1CCN(C2Cc3ccc(F)cc3Sc3cc(F)c(Cl)cc32)CC1 (stereo not drawn) | 10 | -15 | -20 | -12 | 10 | 24
SMILES | CHRM5 antagonist | CHRM5 agonist | M5 PAM | M4 PAM | M4 ag | CHRM4 antagonist
CC(O)(c1cccnc1)c1nc(-c2cccc(C#N)c2)cs1 (stereo not drawn) | -8 | 3 | -6 | 19* | 5 | -17
CC1(C)CC(=O)c2c(O)cc(OCC(=O)Nc3ccc(S(N)(=O)=O)cc3)cc2O1 | 6 | 1 | -3 | 2 | 3 | -6
CCN(CC)C(=O)CSc1nc2ccccc2c(=O)n1-c1ccccc1OC | -6 | -1 | 3 | 36* | -2 | -5
CCCC(CCC(=O)NC1CCCCC1)C(=O)O (stereo not drawn) | -4 | 0 | -2 | 4 | 0 | 2
Cc1ccc(-c2c[n+](CC(=O)N3c4ccccc4Sc4ccccc43)c3n2CCC3)cc1 | 100* | -8 | -21 | -17 | 0 | 99*
COc1ccc(Cc2nnc(NC(=O)CSc3ccccc3)s2)cc1OC | -3 | 28* | -1 | 1 | 14 | -6
CCc1nc2ccccc2c(C(=O)OCC(=O)Nc2cccc(S(=O)(=O)N3CCOCC3)c2)c1C | 11 | 4 | -18 | -19 | 11 | 30*
Cc1[nH]c(=O)c(C#N)c(C)c1CCC(=O)NCc1cccc(C(F)(F)F)c1 | 16 | -2 | -1 | -6 | -1 | 2
COc1ccc(/C=C2/C(=O)C(C)(C(C)C)CCC2C)cc1 (stereo not drawn) | -3 | -2 | 7 | 5 | 0 | -2
CCOC(=O)c1c(C)noc1CP(=O)(c1ccccc1)c1ccccc1 | -7 | -9 | 12 | 18* | 1 | -3
CCOC(=O)C1=CCC(c2ccc(Cl)cc2)N(S(=O)(=O)c2ccc(C)cc2)C1 (stereo not drawn) | -2 | -2 | -12 | 5 | 2 | -10
CCC1C(=O)N=C(SCC(=O)Nc2cccc3ccccc23)NC1=O (stereo not drawn) | -7 | 1 | 5 | 28* | 1 | 9
O=c1[nH][nH]c2c1[C@H](c1ccccc1)O[C@H](C1CCCCC1)C2 | 4 | 4 | -1 | -1 | 2 | 9
COc1ccc(NC(=O)C2Cc3c(-c4cccc(C(N)=O)c4)ccnc3O2)cc1 (stereo not drawn) | -8 | 1 | 0 | -6 | 3 | -13
Fc1ccc(CNC(=S)Nc2ccc(Cl)cc2)cc1 | 31* | 2 | -23 | -13 | 12 | 5
COc1ccc(CN2C(=NC(=O)C3CCCO3)SC3CS(=O)(=O)CC32)cc1OC (stereo not drawn) | 26 | -2 | -2 | 10 | 0 | -6
CC1CCCCN1C(C(=O)O)c1ccccc1 (stereo not drawn) | -11 | -6 | 1 | 5 | 0 | 3
Cc1ccc(CSCC(=O)Nc2ccccc2C(=O)O)cc1 | -6 | 4 | 7 | 15* | -1 | -4
COc1ccc(/C=C2\SC(=S)N(CCC(=O)N(CCO)Cc3ccccc3)C2=O)cc1OC | -5 | -2 | 8 | 37* | 5 | 17
CCCCn1nc(C(=O)Nc2cc(C(F)(F)F)ccc2N2CCOCC2)ccc1=O | 4 | -5 | -3 | -2 | 4 | -1

Compound activity (PubChem)
